Experimental data as given in ChEMBL document CHEMBL1122892, “Mineralocorticoid properties of potential metabolites of 18-hydroxydeoxycorticosterone and 18-hydroxyprogesterone” (J Med Chem, 1985).

Tests used:
[1] = target: T1, Mineralocorticoid receptor (Rattus norvegicus) (UniProt P22199); assay: Mineralocorticoid activity in vivo expressed as a ratio (M/DOCA) of the urinary sodium/potassium excretion transformations after deoxy-corticosterone acetate treatment.; type: functional, organism-based; settings: Urine
T1 sequence (whole entry): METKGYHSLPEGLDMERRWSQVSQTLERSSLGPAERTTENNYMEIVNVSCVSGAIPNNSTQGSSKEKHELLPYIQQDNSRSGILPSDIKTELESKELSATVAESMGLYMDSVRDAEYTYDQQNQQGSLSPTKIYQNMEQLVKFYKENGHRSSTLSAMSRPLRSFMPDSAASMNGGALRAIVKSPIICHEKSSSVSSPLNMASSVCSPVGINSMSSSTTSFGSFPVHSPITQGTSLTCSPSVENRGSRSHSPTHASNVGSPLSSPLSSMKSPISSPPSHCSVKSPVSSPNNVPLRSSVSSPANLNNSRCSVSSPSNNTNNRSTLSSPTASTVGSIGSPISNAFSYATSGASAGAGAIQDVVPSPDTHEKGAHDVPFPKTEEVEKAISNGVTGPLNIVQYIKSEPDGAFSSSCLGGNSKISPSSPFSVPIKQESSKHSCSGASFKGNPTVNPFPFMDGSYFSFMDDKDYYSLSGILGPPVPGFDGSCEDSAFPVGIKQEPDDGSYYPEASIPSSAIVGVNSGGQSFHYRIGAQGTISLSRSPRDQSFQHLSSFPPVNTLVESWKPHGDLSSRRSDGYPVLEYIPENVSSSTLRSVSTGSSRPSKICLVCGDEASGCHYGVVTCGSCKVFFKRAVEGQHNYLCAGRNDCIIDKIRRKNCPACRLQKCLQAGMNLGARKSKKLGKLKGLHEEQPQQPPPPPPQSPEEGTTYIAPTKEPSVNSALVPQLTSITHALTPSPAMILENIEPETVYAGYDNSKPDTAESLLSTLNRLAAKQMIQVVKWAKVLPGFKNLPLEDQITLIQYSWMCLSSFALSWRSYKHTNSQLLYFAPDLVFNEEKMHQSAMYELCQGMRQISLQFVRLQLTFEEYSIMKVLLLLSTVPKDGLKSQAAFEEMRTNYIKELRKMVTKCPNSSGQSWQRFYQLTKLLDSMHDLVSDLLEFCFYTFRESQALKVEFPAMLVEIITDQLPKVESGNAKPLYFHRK
Summary of the method: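 Saline-loaded (2.5 mL) adrenalectomized rats given 12 μg DOCA s.c. in oil plus test steroid 2.4 mg/animal s.c. in corn oil. Urine collected 4 h in metabolism cages, then voided by suprapubic pressure. Na and K measured by flame photometry as log(Na × 10/K). Ratio to DOCA-only controls (M/DOCA); >1.23 taken as antagonism, <0.85 as agonism.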

[2] = target: T1, Mineralocorticoid receptor (Rattus norvegicus); assay: Binding affinity expressed as the percent inhibition of 2x10E-9 M [3H]aldosterone binding to the renal mineralocorticoid receptor by the presence of competing steroid (8x10E-8 M).
Summary of the method: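 Washed kidney slices from adrenalectomized rats incubated with 2 × 10^-9 M [3H]aldosterone plus 8 × 10^-8 M competing 18-hydroxy steroid and 2 × 10^-8 M dexamethasone, pH 7.2 Tris/phosphate saline buffer with Mg, Ca, dextrose. Homogenized; high-speed supernatant treated with charcoal-dextran to strip free ligand. Bound label counted as cpm/mg protein, nonspecific at 2 × 10^-7 M unlabeled aldosterone. Value is % inhibition; Student's t test vs 0%.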

SMILES	Ratio [1]	Percent inhibition of [3H]aldosterone binding [2]
CC(=O)OCC1(O)OC[C@]23CC[C@H]4[C@@H](CC[C@H]5C[C@@H](O)CC[C@@]54C)[C@@H]2CC[C@H]13 (stereo partly specified)	0.83	
CC(=O)OCC12CC[C@H]3[C@@H](CC[C@H]4CC(=O)CCC43C)[C@@H]1CCC2C(C)=O (stereo partly specified)	1.1	0
C[C@H]1OC(=O)C23CC[C@H]4[C@@H](CC[C@H]5CC(=O)CCC54C)[C@@H]2CCC13 (stereo partly specified)	0.96	10.5
CC(=O)OCC1(O)OC[C@]23CC[C@H]4[C@@H](CC[C@H]5CC(=O)CC[C@@]54C)[C@@H]2CC[C@H]13 (stereo partly specified)	0.96	20
CC1(O)OCC23CC[C@H]4[C@@H](CC[C@H]5CC(O)CCC54C)[C@@H]2CCC13 (stereo partly specified)	0.92	30
C[C@H]1OC(=O)[C@]23CC[C@H]4[C@@H](CC[C@H]5CC(=O)CC[C@@]54C)[C@@H]2CC[C@H]13	0.87	0
CC12CCC(=O)C[C@@H]1CC[C@H]1[C@@H]3CCC4C(O)(CO)OCC43CC[C@@H]12 (stereo partly specified)	0.69	3
C[C@@H](O)C1CC[C@H]2[C@@H]3CC[C@H]4CC(O)CCC4(C)[C@H]3CCC12CO (stereo partly specified)	0.72	23.5
CC(=O)OCC12CC[C@H]3[C@@H](CC[C@H]4CC(O)CCC43C)[C@@H]1CCC2C(C)=O (stereo partly specified)	0.99	0
CC(=O)OCC12CCC3C(CC=C4CC(O)CCC43C)C1CCC2C(C)=O (stereo unspecified)	1.95	0
C[C@]12CC[C@H](O)C[C@@H]1CC[C@@H]1[C@@H]2CC[C@]23COC(O)(CO)[C@H]2CC[C@@H]13 (stereo partly specified)	1.06	19.5
C[C@H]1OC(=O)C23CCC4C(CCC5=CC(=O)CCC54C)C2CCC13 (stereo partly specified)	1.32	65
CC(=O)OCC1(O)OCC23CCC4C(CC=C5CC(O)CCC54C)C2CCC13 (stereo unspecified)	0.55	7
C[C@@H](O)C1CCC2C3CCC4=CC(=O)CCC4(C)C3CCC21CO (stereo partly specified)	1.33	34.3
C[C@@H](O)[C@H]1CC[C@H]2[C@@H]3CC[C@H]4CC(=O)CC[C@]4(C)[C@H]3CC[C@]12CO	0.43	6.5
C[C@H]1OC(=O)C23CCC4C(CC=C5CC(O)CCC54C)C2CCC13 (stereo partly specified)	0.72	12.5
CC1(O)OCC23CC[C@H]4[C@@H](CC[C@H]5CC(=O)CCC54C)[C@@H]2CCC13 (stereo partly specified)	0.91	8.3
CC(=O)OC[C@]12CC[C@H]3[C@@H](CC[C@H]4CC(=O)CC[C@@]43C)[C@@H]1CC[C@@H]2[C@@H](C)O	1.16	10.5
CC(=O)OCC1(O)OCC23CC[C@H]4[C@@H](CC[C@H]5CC(=O)CCC54C)[C@@H]2CCC13 (stereo partly specified)	0.8	20

SMILES	Ratio [1]	Percent inhibition of [3H]aldosterone binding [2]
CC(=O)OCC1(O)OCC23CC[C@H]4[C@@H](CC[C@H]5CC(O)CCC54C)[C@@H]2CCC13 (stereo partly specified)	1.1	0
CC(=O)OCC1(O)OCC23CCC4C(CCC5=CC(=O)CCC54C)C2CCC13 (stereo unspecified)	0.71	34
CC(=O)OC[C@]12CC[C@H]3[C@@H](CC[C@H]4CC(=O)CC[C@@]43C)[C@@H]1CC[C@@H]2C(C)=O	1.08	0
CC1(O)OCC23CCC4C(CC=C5CC(O)CCC54C)C2CCC13 (stereo unspecified)	0.5	10.1
C[C@@H](O)C1CC[C@H]2[C@@H]3CC[C@H]4CC(=O)CCC4(C)[C@H]3CCC12CO (stereo partly specified)	1.03	13
CC(=O)OCC12CCC3C(CCC4=CC(=O)CCC43C)C1CCC2C(C)=O (stereo unspecified)	1.19	25.5
CC1(O)OC[C@]23CC[C@H]4[C@@H](CCC5C[C@@H](O)CC[C@@]54C)[C@@H]2CC[C@H]13 (stereo partly specified)	0.91	
CC(=O)OCC12CC[C@H]3[C@@H](CC[C@H]4CC(=O)CCC43C)[C@@H]1CCC2[C@@H](C)O (stereo partly specified)	0.93	17
CC12CCC(=O)C=C1CCC1C2CCC23COC(O)(CO)C2CCC13 (stereo unspecified)	0.54	29.5
CC(=O)OCC12CCC3C(CCC4=CC(=O)CCC43C)C1CCC2[C@@H](C)O (stereo partly specified)	1.16	13
CC12CCC(O)CC1=CCC1C2CCC23COC(O)(CO)C2CCC13 (stereo unspecified)	0.71	3.5
CC(=O)OC[C@]12CC[C@H]3[C@@H](CC[C@H]4C[C@@H](O)CC[C@@]43C)[C@@H]1CC[C@@H]2C(C)=O	1.13	14.2
CC1(O)OC[C@]23CC[C@H]4[C@@H](CC[C@H]5CC(=O)CC[C@@]54C)[C@@H]2CC[C@H]13 (stereo partly specified)	1.01	0
C[C@]12CCC(=O)C[C@@H]1CC[C@@H]1[C@@H]2CC[C@]23COC(O)(CO)[C@H]2CC[C@@H]13 (stereo partly specified)	0.78	32
CC12CCC(O)C[C@@H]1CC[C@H]1[C@@H]3CCC4C(O)(CO)OCC43CC[C@@H]12 (stereo partly specified)	0.96	0
C[C@@H](O)C1CCC2C3CC=C4CC(O)CCC4(C)C3CCC21CO (stereo partly specified)	0.89	5
C[C@H]1OC(=O)C23CC[C@H]4[C@@H](CC[C@H]5CC(O)CCC54C)[C@@H]2CCC13 (stereo partly specified)	0.61	
CC1(O)OCC23CCC4C(CCC5=CC(=O)CCC54C)C2CCC13 (stereo unspecified)	0.76	34.5
